Experimental data: PMC10582678 (Clinical and Translational Science, 2023)

Assays:
[1] = Safety, adverse events, food effect study; format: in vivo, human; details: for AEs / Increased blood triglycerides / Abdominal discomfort / Constipation / Decreased leukocyte count / Decreased lymphocyte count / Decreased neutrophil count / Dermatitis allergic / Dyspepsia / Increased ALT / Increased AST / Increased blood bilirubin / Increased blood cholesterol / Increased blood creatinine / Lethargy / Mouth ulceration / Oropharyngeal pain / Sinus arrythmia / Treatment discontinuation due to AEs / Upper respiratory tract infection: Food effect 600 mg, n (%)
In short: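 Safety was monitored by vital signs, clinical laboratory tests, physical examination, 12-lead ECG, AEs and SAEs. AEs were coded with MedDRA 23.1 and graded by CTCAE 5.0. Subjects were discharged 6 days after the last dose, with a follow-up visit 8–14 days after the last dose. The safety set comprised randomized subjects who received active drug or placebo and had post-dose safety data.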

[2] = Preclinical safety in rats; format: in vivo; details: stated in introduction
BTK = BTK (Homo sapiens, UniProt Q06187); assay: BTK receptor occupancy in peripheral blood monocytes; format: in vivo
In short: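 Peripheral blood was sampled from healthy adult Chinese subjects given oral test compound or placebo. In the multiple-dose part, samples were taken at 0, 12, 24 and 168 h after the first dose (day 1) and at 0 and 12 h after the last dose (day 10). In the food-effect part, samples were taken at 0, 12, 24 and 120 h postdose. BTK occupancy was measured by validated ELISA (sensitivity 1.784 ng/mL). Negative placebo values were set to 0.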

[3] = Plasma pharmacokinetics, single ascending dose; format: in vivo, human; details: for CL/F / AUC(0-t): mean ± SD; for T last: median (min, max); for Tmax / half-life / AUC(0-inf) / MRT / Vd/F / AUC(0-t) / Cmax: human, plasma; for Tmax / half-life / AUC(0-inf) / MRT / Vd/F / AUC(0-t): oral; for Cmax: po
In short: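 Healthy subjects received single oral doses under fasting conditions: 100 mg (three subjects), or 200, 400, 600 or 800 mg in cohorts of eight randomized 6 active:2 placebo, double-blind. Plasma drug was quantified by validated HPLC-tandem accurate mass spectrometry with a calibration range of 5.00–5000 ng/mL. Cmax, Tmax, AUC, t1/2, CL/F, Vz/F and MRT were derived by noncompartmental analysis and reported as mean ± SD (%CV) or median.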

Chain of BTK (Q06187 whole entry): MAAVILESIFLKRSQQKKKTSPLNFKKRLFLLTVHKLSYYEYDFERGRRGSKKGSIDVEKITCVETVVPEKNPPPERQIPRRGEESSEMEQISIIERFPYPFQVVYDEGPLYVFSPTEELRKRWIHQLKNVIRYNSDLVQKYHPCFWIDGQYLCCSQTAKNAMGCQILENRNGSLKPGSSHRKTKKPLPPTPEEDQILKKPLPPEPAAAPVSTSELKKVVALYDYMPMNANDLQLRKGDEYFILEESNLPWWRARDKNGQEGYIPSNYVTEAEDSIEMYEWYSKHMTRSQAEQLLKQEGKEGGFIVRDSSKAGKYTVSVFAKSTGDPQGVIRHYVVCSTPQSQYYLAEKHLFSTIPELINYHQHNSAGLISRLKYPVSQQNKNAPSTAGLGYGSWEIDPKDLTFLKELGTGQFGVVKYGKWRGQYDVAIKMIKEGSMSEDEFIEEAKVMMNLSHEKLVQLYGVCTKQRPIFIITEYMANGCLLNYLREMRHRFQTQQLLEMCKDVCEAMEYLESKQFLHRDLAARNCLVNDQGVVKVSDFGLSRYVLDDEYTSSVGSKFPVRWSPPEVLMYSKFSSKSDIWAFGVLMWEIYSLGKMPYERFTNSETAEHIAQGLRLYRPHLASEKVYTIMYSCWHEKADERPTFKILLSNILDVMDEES

For N#CN1C[C@H](n2nc(-c3ccc(Oc4ccc(Cl)cn4)cc3)c(C(N)=O)c2N)CCC12CC2 [SN1011, 5-amino-3-(4-((5-chloro-2-pyridinyl)oxy)phenyl)-1-((6R)-4-cyano-4-azaspiro[2.5]octan-6-yl)-1H-pyrazole-4-carboxamide], the AEs ([1]; Total N = 12) was 7 (58.3), the Increased blood triglycerides ([1]; Total N = 12) was 5 (41.7) and the AEs ([1]; column Fasted-Fed) was 5 (41.7). For the same compound, the Abdominal discomfort ([1]; column Fasted-Fed) was 0, the Constipation ([1]; column Fasted-Fed) was 0 and the Decreased leukocyte count ([1]; column Fasted-Fed) was 0. For the same compound, the Decreased lymphocyte count ([1]; column Fasted-Fed) was 0, the Decreased neutrophil count ([1]; column Fasted-Fed) was 0 and the Dermatitis allergic ([1]; column Fasted-Fed) was 0. The Dyspepsia ([1]; column Fasted-Fed) was 0, the “Increased ALT” value ([1]; column Fasted-Fed) was 0 and the “Increased AST” value ([1]; column Fasted-Fed) was 0. The Increased blood bilirubin ([1]; column Fasted-Fed) was 0, the Increased blood cholesterol ([1]; column Fasted-Fed) was 0 and the Increased blood creatinine ([1]; column Fasted-Fed) was 0. For the same compound, the Increased blood triglycerides ([1]; column Fasted-Fed) was 4 (33.3), the Lethargy ([1]; column Fasted-Fed) was 0 and the Mouth ulceration ([1]; column Fasted-Fed) was 0. The Oropharyngeal pain ([1]; column Fasted-Fed) was 0, the Sinus arrythmia ([1]; column Fasted-Fed) was 0 and the “Treatment discontinuation due to AEs” value ([1]; column Fasted-Fed) was 1 (8.3). For the same compound, the “Upper respiratory tract infection” value ([1]; column Fasted-Fed) was 0, the AEs ([1]; column Fed-Fasted) was 2 (18.2) and the Abdominal discomfort ([1]; column Fed-Fasted) was 0. The Constipation ([1]; column Fed-Fasted) was 0, the Decreased leukocyte count ([1]; column Fed-Fasted) was 0 and the Decreased lymphocyte count ([1]; column Fed-Fasted) was 0. The Decreased neutrophil count ([1]; column Fed-Fasted) was 0, the Dermatitis allergic ([1]; column Fed-Fasted) was 0 and the Dyspepsia ([1]; column Fed-Fasted) was 0. For the same compound, the “Increased ALT” value ([1]; column Fed-Fasted) was 0, the “Increased AST” value ([1]; column Fed-Fasted) was 0 and the Increased blood bilirubin ([1]; column Fed-Fasted) was 1 (9.1). For the same compound, the Increased blood cholesterol ([1]; column Fed-Fasted) was 0, the Increased blood creatinine ([1]; column Fed-Fasted) was 0 and the Increased blood triglycerides ([1]; column Fed-Fasted) was 1 (9.1). It also gave a Lethargy ([1]; column Fed-Fasted) of 0, a Mouth ulceration ([1]; column Fed-Fasted) of 0 and an Oropharyngeal pain ([1]; column Fed-Fasted) of 0. The Sinus arrythmia ([1]; column Fed-Fasted) was 0, the “Treatment discontinuation due to AEs” value ([1]; column Fed-Fasted) was 0 and the “Upper respiratory tract infection” value ([1]; column Fed-Fasted) was 0. The “subjects who experienced AEs” value ([1]; food effect study, 12 subjects, 600 mg) was 58.3%, the “subjects with AE leading to study discontinuation” value ([1]; food effect study, 12 subjects, increased triglycerides, grade 3) was 8.3% and the safety profile [2] was “acceptable safety profile”. The BTK receptor occupancy (BTK; MAD groups, 10 days of continuous q.d. administration of 400 and 600 mg) was “above 80%”, the BTK receptor occupancy (BTK; over 24 h after single administration of 600 mg, fasted and fed states) was “above 83%” and the CL/F ([3]; SAD 100 mg) was 49.6 ± 13.9 (28%) L/h. For the same compound, the T last ([3]; SAD 100 mg) was 48.0 (48.0, 72.0) h, the CL/F ([3]; SAD 200 mg) was 44.8 ± 15.3 (34%) L/h and the T last ([3]; SAD 200 mg) was 72.0 (48.0, 96.0) h. For the same compound, the CL/F ([3]; SAD 400 mg) was 36.5 ± 9.1 (25%) L/h, the T last ([3]; SAD 400 mg) was 96.0 (72.0, 144.0) h and the CL/F ([3]; SAD 600 mg) was 43.4 ± 19.5 (45%) L/h. The T last ([3]; SAD 600 mg) was 108.0 (72.0, 144.0) h, the CL/F ([3]; SAD 800 mg) was 44.8 ± 22.3 (50%) L/h and the T last ([3]; SAD 800 mg) was 132.0 (120.0, 144.1) h. For the same compound, the Tmax [3] was 3 to 5 h, the half-life [3] was 15.5 to 21.8 h and the AUC(0-inf) ([3]; 100 mg) was 2110 ± 525 ng·h/mL. It also gave an MRT ([3]; 100 mg) of 26.4 ± 1.7 h, a Tmax ([3]; 100 mg) of 4 h and a Vd/F ([3]; 100 mg) of 1210 ± 497 L. For the same compound, the half-life ([3]; 100 mg) was 16.5 ± 2.1 h, the AUC(0-t) ([3]; 100 mg, AUC0-24, SAD 100 mg) was 1240 ± 339 ng·h/mL and the AUC(0-t) ([3]; 100 mg, AUC0-t, SAD 100 mg) was 1880 ± 523 ng·h/mL. For the same compound, the AUC(0-inf) ([3]; 200 mg) was 4920 ± 1710 ng·h/mL, the MRT ([3]; 200 mg) was 22.9 ± 4 h and the Tmax ([3]; 200 mg) was 3 h. It also gave a Vd/F ([3]; 200 mg) of 989 ± 293 L, a half-life ([3]; 200 mg) of 15.5 ± 2.4 h and an AUC(0-t) ([3]; 200 mg, AUC0-24, SAD 200 mg) of 3210 ± 1190 ng·h/mL. It also gave an AUC(0-t) ([3]; 200 mg, AUC0-t, SAD 200 mg) of 4700 ± 1730 ng·h/mL, an AUC(0-inf) ([3]; 400 mg) of 11600 ng·h/mL and an MRT ([3]; 400 mg) of 29.4 ± 9.9 h. The Tmax ([3]; 400 mg) was 3.5 h, the Vd/F ([3]; 400 mg) was 997 ± 350 L and the half-life ([3]; 400 mg) was 19.3 ± 6.5 h. It also gave an AUC(0-t) ([3]; 400 mg, AUC0-24, SAD 400 mg) of 6510 ± 1960 ng·h/mL, an AUC(0-t) ([3]; 400 mg, AUC0-t, SAD 400 mg) of 11300 ng·h/mL and an AUC(0-inf) ([3]; 600 mg) of 16800 ng·h/mL. The MRT ([3]; 600 mg) was 28.7 ± 8.5 h, the Tmax ([3]; 600 mg) was 4 h and the Vd/F ([3]; 600 mg) was 1060 ± 227 L. The half-life ([3]; 600 mg) was 19.1 ± 6.4 h, the AUC(0-t) ([3]; 600 mg, AUC0-24, SAD 600 mg) was 9100 ± 3420 ng·h/mL and the AUC(0-t) ([3]; 600 mg, AUC0-t, SAD 600 mg) was 16400 ng·h/mL. The AUC(0-inf) ([3]; 800 mg) was 22300 ng·h/mL, the MRT ([3]; 800 mg) was 31.1 ± 6.3 h and the Tmax ([3]; 800 mg) was 5 h. For the same compound, the Vd/F ([3]; 800 mg) was 1400 ± 760 L, the half-life ([3]; 800 mg) was 21.8 ± 4.1 h and the AUC(0-t) ([3]; 800 mg, AUC0-24, SAD 800 mg) was 11500 ng·h/mL. For the same compound, the AUC(0-t) ([3]; 800 mg, AUC0-t, SAD 800 mg) was 21900 ng·h/mL, the Cmax ([3]; 100 mg) was 84.2 ± 16.4 ng/mL and the Cmax ([3]; 200 mg) was 293 ± 132 ng/mL. It also gave a Cmax ([3]; 400 mg) of 487 ± 221 ng/mL, a Cmax ([3]; 600 mg) of 674 ± 259 ng/mL and a Cmax ([3]; 800 mg) of 779 ± 405 ng/mL.
